# From ChEMBL document CHEMBL1139453, “Potent inhibitors of the Plasmodium falciparum enzymes plasmepsin I and II devoid of cathepsin D inhibitory activity” (J Med Chem, 2004)
# Key:
# Plasmepsin II = Plasmepsin II (Plasmodium falciparum, UniProt P46925); experiment: Inhibitory activity against protease plasmepsin-2 (Plm II) of Plasmodium falciparum
# Procedure, shortened: (§1)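 Plm II: 3 nM pro-enzyme, pro-sequence cleaved by 40 min room-temperature preincubation; Plm I amount matched to similar activity. Buffer 100 mM sodium acetate pH 4.5, 10% glycerol, 0.01% Tween 20. Inhibitor (up to 1500 nM Plm I, 2500 nM Plm II; 1% DMSO final), then 3 μM FRET substrate; fluorescence over 10 min. Competitive Langmuir IC50 converted to Ki via Michaelis–Menten Km.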
# Plasmodium falciparum [1] = experiment: In vitro percent inhibition of Plasmodium falciparum 3D7 in human erythrocyte at 5 uM; assay type: functional
# Procedure, shortened: (§2)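 Synchronous P. falciparum 3D7 early trophozoites (~1% haematocrit, 1% parasitaemia) in human erythrocytes, labelled with [3H]hypoxanthine 10 μCi mL⁻¹; compound added (1–5 μM final, DMSO up to 1% v/v), 30 h at 37 °C in gassed boxes to schizont stage. Filter-harvested, β-counted; radioactivity relative to DMSO-only wells; four independent experiments per concentration.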
# Cathepsin D [2] = biological target: T1, Cathepsin D (Homo sapiens, UniProt P07339); experiment: Inhibitory activity against human Cathepsin D; Range
# Procedure, shortened: (§3)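 Human liver Cat D, 50 ng/mL pro-form, activated 20 min at 37 °C in 100 mM sodium acetate pH 4.5, 10% glycerol, 0.01% Tween 20. Inhibitor (tested up to 2000 nM, final DMSO 1%) added before 3 μM DABCYL-Glu-Arg-Nle-Phe-Leu-Ser-Phe-Pro-EDANS. Fluorescence rise followed 10 min. IC50 from Langmuir fit assuming competitive inhibition; Ki = IC50/(1+[S]/Km).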
# Plasmepsin I = Plasmepsin I (Plasmodium falciparum, UniProt P39898); experiment: Inhibitory activity against protease plasmepsin-1 (Plm I) of Plasmodium falciparum; procedure, shortened: as §1
# Cathepsin D [3] = biological target: T1, Cathepsin D; experiment: Inhibitory activity against human cathepsin D; procedure, shortened: as §3
# Plasmodium falciparum [4] = experiment: Percent inhibition for Plasmodium falciparum at 5 uM; assay type: functional; procedure, shortened: as §2
# Chain of Plasmepsin II (P46925 whole entry): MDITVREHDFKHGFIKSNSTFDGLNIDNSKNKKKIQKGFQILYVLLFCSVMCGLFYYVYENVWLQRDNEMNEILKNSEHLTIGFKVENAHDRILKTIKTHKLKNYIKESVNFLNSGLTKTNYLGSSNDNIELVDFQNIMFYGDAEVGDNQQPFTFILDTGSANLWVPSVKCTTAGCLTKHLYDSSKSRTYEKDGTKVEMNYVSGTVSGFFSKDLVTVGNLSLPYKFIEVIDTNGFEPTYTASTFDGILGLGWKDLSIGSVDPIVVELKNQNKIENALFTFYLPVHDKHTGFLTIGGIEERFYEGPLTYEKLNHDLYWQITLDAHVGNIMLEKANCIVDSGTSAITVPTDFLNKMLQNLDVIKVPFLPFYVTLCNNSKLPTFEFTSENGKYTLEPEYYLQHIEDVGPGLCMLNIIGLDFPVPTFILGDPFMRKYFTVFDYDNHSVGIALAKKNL
# T1 sequence (P07339 65-162 limits assumed): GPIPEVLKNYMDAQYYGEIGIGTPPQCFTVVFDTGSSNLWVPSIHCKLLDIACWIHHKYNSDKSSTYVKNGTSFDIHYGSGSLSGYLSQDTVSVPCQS
# T1 sequence (P07339 169-412 limits assumed): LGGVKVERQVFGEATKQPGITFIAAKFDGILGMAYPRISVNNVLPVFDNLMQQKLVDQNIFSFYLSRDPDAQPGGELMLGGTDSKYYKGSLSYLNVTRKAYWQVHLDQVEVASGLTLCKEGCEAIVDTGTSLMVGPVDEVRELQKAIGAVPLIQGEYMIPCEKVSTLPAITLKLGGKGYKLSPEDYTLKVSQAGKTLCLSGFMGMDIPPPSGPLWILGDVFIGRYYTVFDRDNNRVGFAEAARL
# Chain of Plasmepsin I (P39898 whole entry): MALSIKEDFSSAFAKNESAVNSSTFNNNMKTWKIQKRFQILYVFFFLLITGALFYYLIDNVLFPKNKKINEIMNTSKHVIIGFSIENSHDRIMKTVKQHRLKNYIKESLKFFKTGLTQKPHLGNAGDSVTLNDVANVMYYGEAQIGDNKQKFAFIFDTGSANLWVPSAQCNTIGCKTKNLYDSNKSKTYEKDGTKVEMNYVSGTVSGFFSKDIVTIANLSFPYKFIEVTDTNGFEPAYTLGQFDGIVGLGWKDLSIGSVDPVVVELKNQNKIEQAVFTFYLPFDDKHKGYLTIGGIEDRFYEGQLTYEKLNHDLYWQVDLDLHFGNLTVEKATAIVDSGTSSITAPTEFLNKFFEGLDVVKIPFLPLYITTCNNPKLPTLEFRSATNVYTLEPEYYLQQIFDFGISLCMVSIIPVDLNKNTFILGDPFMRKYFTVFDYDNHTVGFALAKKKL
Compound,Ki (Plasmepsin II) [µM],inhibition at 5 µM (Plasmodium falciparum [1]) [%],Ki (Cathepsin D [2]) [µM],Ki (Plasmepsin I) [µM],Ki (Cathepsin D [3]) [µM],inhibition at 5 µM (Plasmodium falciparum [4]) [%]
CNC(=O)[C@@H](NC(=O)[C@H](OCc1ccccc1)[C@H](O)[C@@H](O)[C@@H](OCc1ccccc1)C(=O)N[C@H](C(=O)NC)C(C)C)C(C)C,3.8,,,,,
C=CCO[C@@H](CN[C@H]1c2ccccc2C[C@H]1O)[C@H](O)[C@@H](O)[C@@H](OCC=C)C(=O)N[C@H]1c2ccccc2C[C@H]1O,> 2.5,50,> 2,> 1.5,,
CC(C)[C@H](NC(=O)CCc1c[nH]c2ccccc12)C(=O)N[C@@H](Cc1ccccc1)[C@@H](O)CN[C@@H](Cc1ccc(-c2ccccc2)cc1)C(N)=O,0.011,,,0.0026,0.03,56
CC(=O)c1ccc(/C=C/CO[C@@H](C(=O)N[C@H]2c3ccccc3C[C@H]2O)[C@H](O)[C@@H](O)[C@@H](OC/C=C/c2ccc(C(C)=O)cc2)C(=O)N[C@H]2c3ccccc3C[C@H]2O)cc1,0.006,78,,0.0008,> 2,
C=CCO[C@@H](C(=O)N[C@H](C(=O)NC)C(C)C)[C@H](O)[C@@H](O)[C@@H](OCC=C)C(=O)N[C@H](C(=O)NC)C(C)C,4.1,,,,,
C[Si](C)(C)C#C/C=C/CO[C@@H](C(=O)N[C@H]1c2ccccc2C[C@H]1O)[C@H](O)[C@@H](O)[C@@H](OC/C=C/C#C[Si](C)(C)C)C(=O)N[C@H]1c2ccccc2C[C@H]1O,0.13,,,0.037,> 2,
C=CCO[C@@H](C(=O)N[C@H]1c2ccccc2C[C@H]1O)[C@H](O)[C@@H](O)[C@@H](OCC=C)C(=O)N[C@H]1c2ccccc2C[C@H]1O,0.096,0,,0.163,> 2,
O=C(N[C@H]1c2ccccc2C[C@H]1O)[C@H](OC/C=C/Br)[C@H](O)[C@@H](O)[C@@H](OC/C=C/Br)C(=O)N[C@H]1c2ccccc2C[C@H]1O,0.047,,,0.027,> 2,
O=C(N[C@H]1c2ccccc2C[C@H]1O)[C@H](OC/C=C/c1ccccc1)[C@H](O)[C@@H](O)[C@@H](OC/C=C/c1ccccc1)C(=O)N[C@H]1c2ccccc2C[C@H]1O,0.029,,,0.0014,> 2,
Cc1noc(C)c1/C=C/CO[C@@H](C(=O)N[C@H]1c2ccccc2C[C@H]1O)[C@H](O)[C@@H](O)[C@@H](OC/C=C/c1c(C)noc1C)C(=O)N[C@H]1c2ccccc2C[C@H]1O,0.181,,,0.023,> 2,
COc1ncc(/C=C/CO[C@@H](C(=O)N[C@H]2c3ccccc3C[C@H]2O)[C@H](O)[C@@H](O)[C@@H](OC/C=C/c2cnc(OC)nc2OC)C(=O)N[C@H]2c3ccccc3C[C@H]2O)c(OC)n1,0.013,2,,0.0084,> 2,
O=C(N[C@H]1c2ccccc2C[C@H]1O)[C@H](OCc1ccccc1)[C@H](O)[C@@H](O)[C@@H](OCc1ccccc1)C(=O)N[C@H]1c2ccccc2C[C@H]1O,0.085,,,0.025,> 2,
O=C(N[C@H]1c2ccccc2C[C@H]1O)[C@H](OC/C=C/C#Cc1ccccc1)[C@H](O)[C@@H](O)[C@@H](OC/C=C/C#Cc1ccccc1)C(=O)N[C@H]1c2ccccc2C[C@H]1O,0.041,,,0.0072,> 2,
COC(=O)/C=C/C=C/CO[C@@H](C(=O)N[C@H]1c2ccccc2C[C@H]1O)[C@H](O)[C@@H](O)[C@@H](OC/C=C/C=C/C(=O)OC)C(=O)N[C@H]1c2ccccc2C[C@H]1O,0.0089,51,,0.0037,> 2,
Cc1ccc(/C=C/CO[C@@H](C(=O)N[C@H]2c3ccccc3C[C@H]2O)[C@H](O)[C@@H](O)[C@@H](OC/C=C/c2ccc(C)cc2)C(=O)N[C@H]2c3ccccc3C[C@H]2O)cc1,0.129,,,0.0058,> 2,
C#C/C=C/CO[C@@H](C(=O)N[C@H]1c2ccccc2C[C@H]1O)[C@H](O)[C@@H](O)[C@@H](OC/C=C/C#C)C(=O)N[C@H]1c2ccccc2C[C@H]1O,0.037,,,0.032,> 2,
O=C(N[C@H]1c2ccccc2C[C@H]1O)[C@H](OC/C=C/c1ccc2c(c1)OCO2)[C@H](O)[C@@H](O)[C@@H](OC/C=C/c1ccc2c(c1)OCO2)C(=O)N[C@H]1c2ccccc2C[C@H]1O,0.014,61,,0.0005,> 2,
O=C(N[C@H]1c2ccccc2C[C@H]1O)[C@H](OC/C=C/c1ccc(F)cc1)[C@H](O)[C@@H](O)[C@@H](OC/C=C/c1ccc(F)cc1)C(=O)N[C@H]1c2ccccc2C[C@H]1O,0.059,,,0.0025,> 2,
O=C(N[C@H]1c2ccccc2C[C@H]1O)[C@H](OC/C=C/C=C/c1ccccc1)[C@H](O)[C@@H](O)[C@@H](OC/C=C/C=C/c1ccccc1)C(=O)N[C@H]1c2ccccc2C[C@H]1O,0.015,,,0.0044,> 2,
O=C(N[C@H]1c2ccccc2C[C@H]1O)[C@H](OC/C=C/c1ccsc1)[C@H](O)[C@@H](O)[C@@H](OC/C=C/c1ccsc1)C(=O)N[C@H]1c2ccccc2C[C@H]1O,0.015,,,0.0013,> 2,
